For series [1], the system named is MCF-7, HepG2, BGC-823, HeLa, A549 cancer cell lines (Homo sapiens). Description: Cytotoxicity against human MCF-7, HepG2, BGC-823, HeLa and A549 cells assessed as cell growth inhibition at 20 ug/ml after 72 hrs by MTT assay. To be noted: read-out: GI.
The subject of series [2] is MCF7. Description: Cytotoxicity against human MCF7 cells assessed as cell growth inhibition at 20 ug/ml after 72 hrs by MTT assay. The format is functional. To be noted: MCF7, 72 h, read-out: GI.
For series [3], the system named is HeLa. As to the kind of experiment: Cytotoxicity against human HeLa cells assessed as cell growth inhibition at 20 ug/ml after 72 hrs by MTT assay. The format is functional. To be noted: read-out: GI. Background: Tetrazolium dyes change colour on reduction, which living cells bring about.
Series [4] in a line: Cytotoxicity against human BCG823 cells assessed as cell growth inhibition at 20 ug/ml after 72 hrs by MTT assay. It counts as functional. To be noted: BCG823, 72 h, read-out: GI.
In series [5] the test system is A549. Description: Cytotoxicity against human A549 cells assessed as cell growth inhibition at 20 ug/ml after 72 hrs by MTT assay. It counts as functional. To be noted: A549, 72 h, read-out: GI.
The test system of series [6] is HepG2. Description: Cytotoxicity against human HepG2 cells assessed as cell growth inhibition at 20 ug/ml after 72 hrs by MTT assay. The format is functional. The note with it: HepG2, 72 h, read-out: GI.
A short description of series [7]: Cytotoxicity against human BCG823 cells assessed as cell growth inhibition after 72 hrs by MTT assay. To be noted: BCG823, 72 h. The format is functional, cell-based. In short, it runs like this: (§1)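 MTT growth assay in human cancer lines (MCF-7, HepG2, BGC-823, HeLa, A549), 72 h after treatment; 5-fluorouracil as reference. IC50 (μg/mL) taken as concentration giving 50% growth inhibition versus untreated control.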

Series [8] relates to HeLa. Description: Cytotoxicity against human HeLa cells assessed as cell growth inhibition after 72 hrs by MTT assay. It counts as functional, cell-based. A digest of the protocol:
as §1

The test system of series [9] is MCF7. As to the kind of experiment: Cytotoxicity against human MCF7 cells assessed as cell growth inhibition after 72 hrs by MTT assay. The format is functional, cell-based. To be noted: MCF7, 72 h. In short, it runs like this: as §1
Series [10] has as its system HepG2. Description: Cytotoxicity against human HepG2 cells assessed as cell growth inhibition after 72 hrs by MTT assay. The note with it: HepG2, 72 h. It counts as functional, cell-based. In short, it runs like this: as §1
In series [11] the test system is A549. As to the kind of experiment: Cytotoxicity against human A549 cells assessed as cell growth inhibition after 72 hrs by MTT assay. To be noted: A549, 72 h. The format is functional, cell-based. In short, it runs like this: as §1

The values below come from ChEMBL document CHEMBL3813688, “Synthesis, antitumor activity and mechanism of action of novel 1,3-thiazole derivatives containing hydrazide-hydrazone and carboxamide moiety” (Bioorg Med Chem Lett, 2016).

Values after ≈ are worked out from the molar mass of the structure shown.

Regarding `CCOC(=O)c1sc(NC)nc1C(F)(F)F`, the inhibition at 72 h, 20 ug/ml in series [1] was less than 10%. The inhibition of growth at 20 µg/mL in series [2], in [3], in series [4], in series [5] and in [6] was less than 10% in each case.
In general, IC50 refers to the concentration needed to halve the response being measured. As to `CNc1nc(C(F)(F)F)c(C(=O)N/N=C/c2cc(C(F)(F)F)cc(C(F)(F)F)c2)s1`, the inhibition at 72 h, 20 ug/ml in series [1] is less than 30%. In addition, the inhibition of growth at 20 µg/mL in series [2], in series [3], in series [4], in series [5] and in [6] was less than 30% each time. Moreover, the half-maximal inhibitory concentration (IC50) in series [7], in series [8], in series [9], in series [10] and in series [11] was more than 100 µg/mL in each case.
As for `CNc1nc(C)c(C(=O)N/N=C/c2ccccc2C(F)(F)F)s1`, the inhibition at 72 h, 20 ug/ml in series [1] is less than 30%. Also, the inhibition of growth at 20 µg/mL in series [2], in series [3], in [4], in series [5] and in series [6] was less than 30% throughout. Besides, the IC50 in series [7], in series [8], in series [9], in [10] and in series [11] was more than 100 µg/mL each time.
Take `CNc1nc(C)c(C(=O)N/N=C/c2cc(C(F)(F)F)cc(C(F)(F)F)c2)s1`: the inhibition at 72 h, 20 ug/ml in series [1] is less than 30%. In addition, the inhibition of growth at 20 µg/mL in series [2], in series [3], in series [4], in series [5] and in series [6] was less than 30% throughout. For the same compound, the IC50 in [7], in series [8], in series [9], in [10] and in series [11] was more than 100 µg/mL each time.
For the compound `Cc1nc(N(C)C(=O)NC(=O)c2c(F)cccc2F)sc1C(=O)N/N=C/c1ccc(C(F)(F)F)cc1`, the concentration for half-maximal inhibition (IC50) in series [7] was 65.5 µg/mL (≈ 125 µM); in [8] it was 40.5 µg/mL (≈ 77.2 µM); in series [9], 30.6 µg/mL (≈ 58.2 µM); in [10], more than 100 µg/mL; in series [11] it was 60.4 µg/mL (≈ 115 µM).
`CN(C(=O)NC(=O)c1ccc(Cl)cc1Cl)c1nc(C(F)(F)F)c(C(=O)N/N=C/c2ccc([N+](=O)[O-])cc2)s1`: the IC50 was determined as 2.13 µg/mL (≈ 3.61 µM) in series [7]; 5.12 µg/mL (≈ 8.69 µM) in series [8]; 6.74 µg/mL (≈ 11.4 µM) in [9]; 6.85 µg/mL (≈ 11.6 µM) in [10]; 6.44 µg/mL (≈ 10.9 µM) in [11].
As to `CN(C(=O)NC(=O)c1ccc(C(F)(F)F)cc1)c1nc(C(F)(F)F)c(C(=O)N/N=C/c2ccc(C(F)(F)F)cc2)s1`, the IC50 in series [7], in series [8], in series [9], in series [10] and in series [11] was more than 100 µg/mL throughout.
In the case of `Cc1nc(N(C)C(=O)NC(=O)c2ccc(Cl)cc2Cl)sc1C(=O)N/N=C/c1ccc(C(F)(F)F)cc1`, the IC50 in series [7] is 38 µg/mL (≈ 68 µM); in [8], 20.3 µg/mL (≈ 36.4 µM); in series [9], 24.5 µg/mL (≈ 43.9 µM); in series [10] it was more than 100 µg/mL; in series [11] it was 30.2 µg/mL (≈ 54.1 µM).
Turning to `CN(C(=O)NC(=O)c1ccccc1)c1nc(C(F)(F)F)c(C(=O)N/N=C/c2cccc([N+](=O)[O-])c2)s1`, the IC50 turned out to be 13.6 µg/mL (≈ 26.1 µM) in series [7]; 11.2 µg/mL (≈ 21.6 µM) in series [8]; 15.4 µg/mL (≈ 29.6 µM) in series [9]; 14.3 µg/mL (≈ 27.5 µM) in series [10]; 20.7 µg/mL (≈ 39.7 µM) in series [11].
`Cc1nc(N(C)C(=O)NC(=O)c2c(F)cccc2F)sc1C(=O)N/N=C/c1cc(C(F)(F)F)cc(C(F)(F)F)c1`: the IC50 in series [7] stood at 14.1 µg/mL (≈ 23.7 µM); in [8], 12.2 µg/mL (≈ 20.6 µM); in [9] it was 11.6 µg/mL (≈ 19.6 µM); in series [10], 11.4 µg/mL (≈ 19.1 µM); in series [11] it was 13 µg/mL (≈ 21.9 µM).
With `CN(C(=O)NC(=O)c1ccc(Cl)cc1Cl)c1nc(C(F)(F)F)c(C(=O)N/N=C/c2ccccc2C(F)(F)F)s1`, the IC50 in [7] came out at 5.73 µg/mL (≈ 9.36 µM); in [8], 9 µg/mL (≈ 14.7 µM); in series [9], 9.12 µg/mL (≈ 14.9 µM); in series [10] it was 10.7 µg/mL (≈ 17.4 µM); in series [11], 15.3 µg/mL (≈ 25 µM).
The like results for `CN(C(=O)NC(=O)c1c(F)cccc1F)c1nc(C(F)(F)F)c(C(=O)N/N=C/c2cccc(C(F)(F)F)c2)s1` were, in that order, 25.9 µg/mL (≈ 44.6 µM), 21.6 µg/mL (≈ 37.3 µM), 21.8 µg/mL (≈ 37.6 µM), 27.9 µg/mL (≈ 48.1 µM) and 27.6 µg/mL (≈ 47.6 µM).
The matching figures for `CN(C(=O)NC(=O)c1ccc(Cl)cc1Cl)c1nc(C(F)(F)F)c(C(=O)N/N=C/c2cc(C(F)(F)F)cc(C(F)(F)F)c2)s1`: more than 100 µg/mL, more than 100 µg/mL, more than 100 µg/mL, more than 100 µg/mL and more than 100 µg/mL.
